Data: ChEMBL document CHEMBL2396619, “Synthesis and neuroprotective effect of E-3,4-dihydroxy styryl aralkyl ketones derivatives against oxidative stress and inflammation” (Bioorg Med Chem Lett, 2013)
Active and inactive are the calls of the source. The rule behind the calls is not given here.

Columns and labels:
[1] = Cytotoxicity against mouse BV2 cells assessed as cell viability at 50 uM after 24 hrs by MTT assay; assay type: cell-based, BV-2; conditions: read-out: Activity
Summary of the method: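 BV2 cells exposed to compounds at up to 50 µM for up to 24 h; viability determined by MTT assay.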

BV-2 [2] = experiment: Antineuroinflammatory activity in mouse BV2 cells assessed as reduction of LPS-induced nitric oxide production treated 3 hrs before LPS addition measured after 24 hrs by Griess assay; assay type: functional, cell-based
Summary of the method: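 LPS-stimulated BV2 microglia; nitrite in culture supernatant measured by Griess assay: supernatant mixed with an equal amount of Griess reagent, incubated in the dark, absorbance read at 540 nm.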

[3] = system: Radical scavenging activity; experiment: Antioxidant activity assessed as DPPH free radical scavenging activity after 60 mins by spectrophotometry; assay type: functional
PC-12 = experiment: Neuroprotective activity in rat PC12 cells assessed as protection against H2O2-induced reduction of cell viability at 10 uM treated 3 hrs before H2O2 addition measured after 5 hrs by MTT assay; assay type: functional, cell-based
Summary of the method: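 PC12 cells pretreated with compound at 10 µM for 3 h, then exposed to 500 µM H2O2 for 5 h. Viability measured by MTT and expressed as OD(treated)/OD(control) ×100%, with untreated cells (no compound, no H2O2) set to 100%. Mean ± SD, n = 3.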

[4] = Ratio of caffeic acid phenethyl ester IC50 to compound IC50 for DPPH free radical scavenging activity
[5] = system: Radical scavenging activity; experiment: Antioxidant activity assessed as DPPH free radical scavenging activity at 50 uM after 60 mins by spectrophotometry; assay type: functional
BV-2 [6] = experiment: Ratio of caffeic acid phenethyl ester IC50 to compound IC50 for antineuroinflammatory activity in mouse BV2 cells assessed as reduction of LPS-induced nitric oxide production; assay type: functional

Row | Structure (SMILES) | IC50 (BV-2 [2]) [µM] | IC50 [3] [µM] | viability at 24 h, 50 µM [1] [%] | Activity (PC-12) | Ratio IC50 [4] | inhibition [5] | Ratio IC50 (BV-2 [6])
1 | O=C(/C=C/c1ccc(O)c(O)c1)CCc1ccccc1 | 14.1 | 12.7 | > 90 | Active | – | – | –
2 | CC(=O)Oc1ccc(/C=C/C(=O)CCCCc2ccccc2)cc1OC(C)=O | 4.2 | – | > 90 | Active | – | inactive | 1.5
3 | O=C(/C=C/c1ccc(O)c(O)c1)CCc1cccc(Cl)c1 | 10.3 | 11.1 | > 90 | Active | – | – | –
4 | COc1ccc(CCC(=O)/C=C/c2ccc(OC(C)=O)c(OC(C)=O)c2)c(OC)c1 | 9.3 | – | > 90 | Active | – | inactive | –
5 | CC(=O)Oc1ccc(/C=C/C(=O)OCCc2ccccc2)cc1OC(C)=O | – | – | – | – | – | inactive | –
6 | COc1ccc(CCC(=O)/C=C/c2ccc(OC(C)=O)c(OC(C)=O)c2)cc1OC | 12.6 | – | > 90 | Active | – | inactive | –

The next lines start with results.

Row | IC50 (BV-2 [2]) [µM] | IC50 [3] [µM] | Structure (SMILES) | viability at 24 h, 50 µM [1] [%] | Activity (PC-12) | Ratio IC50 [4] | inhibition [5] | Ratio IC50 (BV-2 [6])
7 | 6.4 | 9.2 | O=C(/C=C/c1ccc(O)c(O)c1)CCCc1ccccc1 | > 90 | Active | 1.3 | – | –
8 | 5.3 | – | CC(=O)Oc1ccc(/C=C/C(=O)CCCc2ccccc2)cc1OC(C)=O | > 90 | Active | – | inactive | –
9 | 5.9 | 10.6 | O=C(/C=C/c1ccc(O)c(O)c1)CCCCc1ccccc1 | > 90 | Active | – | – | –
10 | 6.3 | 12.1 | COc1cc(CCC(=O)/C=C/c2ccc(O)c(O)c2)ccc1O | > 90 | Active | – | – | –
11 | 12.3 | – | CC(=O)Oc1ccc(/C=C/C(=O)CCc2ccccc2)cc1OC(C)=O | > 90 | Active | – | inactive | –
12 | 10.6 | 14 | COc1ccc(CCC(=O)/C=C/c2ccc(O)c(O)c2)c(OC)c1 | > 90 | Active | – | – | –
13 | 8.3 | – | CC(=O)Oc1ccc(/C=C/C(=O)CCc2cccc(Cl)c2)cc1OC(C)=O | > 90 | Active | – | inactive | –
14 | 14.5 | 13.2 | COc1ccc(CCC(=O)/C=C/c2ccc(O)c(O)c2)cc1OC | > 90 | Active | – | – | –
15 | 5.5 | – | COc1cc(CCC(=O)/C=C/c2ccc(OC(C)=O)c(OC(C)=O)c2)ccc1O | > 90 | Active | – | inactive | –
